Six molecules from PMC4112416 (MedChemComm, 2014) can be followed below.

Data set [1] addresses human DNA topoisomerase II (Homo sapiens, UniProt P11388). Kind of data set: Inhibition assay against human DNA topoisomerase II. Type of data set: biochemical. To be noted: 50 μM compound. An outline of the steps:
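Relaxation of 200 ng supercoiled pBAD-GFPuv by 4 units human topoisomerase II. Compound final 5–50 μM (10 and 50 μM in gel panels). 30 min at 37 °C, stopped by phenol extraction. Run on 1% agarose without chloroquine and ethidium-stained. (−) supercoiled band was quantified as a fraction of all topoisomers.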

For data set [2], the target named is E. coli DNA topoisomerase I (Escherichia coli, UniProt P06612). Description: Inhibition assay against E. coli DNA topoisomerase I. Type of data set: biochemical. To be noted: gel titration, 6 nM enzyme.
Another data set relates to duplex DNA (dA60.dT60). Kind of data set: UV thermal denaturation of AT rich DNA duplex. Type of data set: binding. The conditions noted are these: 10 μM ligand, 1 μM duplex, 10 mM sodium cacodylate, 0.1 mM EDTA, 100 mM NaCl, pH 7.0.
In data set [3] the test system is prostate cancer cell line DU-145. Description: Cytotoxicity, sulforhodamine B assay. Type of data set: cell-based. The conditions noted are these: DU-145, 48 h treatment, SRB. For orientation: Sulforhodamine B stains cellular protein and so reports cell mass.
Data set [4] can be described thus: Cytotoxicity, sulforhodamine B assay. Type of data set: cell-based. The conditions noted are these: human, DU-145 prostate cancer cells.
Data set [5] has as its target T1, human DNA topoisomerase I (Homo sapiens, UniProt P11387).
T1 sequence (P11387 1-765): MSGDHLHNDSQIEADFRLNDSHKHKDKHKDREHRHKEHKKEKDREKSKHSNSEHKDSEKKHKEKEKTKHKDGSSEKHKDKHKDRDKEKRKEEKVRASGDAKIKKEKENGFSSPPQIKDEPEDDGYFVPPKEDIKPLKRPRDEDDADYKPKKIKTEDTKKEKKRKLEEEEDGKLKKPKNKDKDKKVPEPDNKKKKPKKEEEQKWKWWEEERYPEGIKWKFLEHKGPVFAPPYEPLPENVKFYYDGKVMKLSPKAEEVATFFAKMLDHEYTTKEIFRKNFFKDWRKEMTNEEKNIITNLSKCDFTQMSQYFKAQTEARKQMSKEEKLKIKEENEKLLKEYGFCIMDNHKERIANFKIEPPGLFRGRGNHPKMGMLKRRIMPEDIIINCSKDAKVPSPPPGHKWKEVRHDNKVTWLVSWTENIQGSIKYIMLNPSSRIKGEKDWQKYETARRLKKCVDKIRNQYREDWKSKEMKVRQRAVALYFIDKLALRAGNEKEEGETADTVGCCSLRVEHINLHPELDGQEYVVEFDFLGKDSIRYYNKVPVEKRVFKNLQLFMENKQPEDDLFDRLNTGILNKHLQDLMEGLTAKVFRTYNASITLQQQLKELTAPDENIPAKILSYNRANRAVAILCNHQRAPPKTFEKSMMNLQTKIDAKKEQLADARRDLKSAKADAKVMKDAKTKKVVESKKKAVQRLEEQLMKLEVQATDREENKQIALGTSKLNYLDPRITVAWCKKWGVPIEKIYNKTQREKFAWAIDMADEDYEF
Description: Inhibition assay against human DNA topoisomerase I. Type of data set: biochemical. The conditions noted are these: 50 μM compound.

The target in another data set is E. coli DNA gyrase (Escherichia coli, UniProt P0AES4+P0AES6). Description: Inhibition assay against E. coli DNA gyrase. Type of data set: biochemical. To be noted: 1 to 50 μM compound.
In another data set the test system is E. faecalis 29212. Kind of data set: MIC by microbroth dilution. Type of data set: cell-based. To be noted: Enterococcus faecalis, 29212, 24 h, read-out: MIC S6. An outline of the steps:
(§1)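 CLSI microbroth dilution in Mueller-Hinton broth. Log-phase cultures (37 °C, shaking) were pelleted and resuspended in 0.85% saline to OD625 0.1, giving final 5×10^5 CFU/mL. Triplicate wells were incubated 24 h at 37 °C and read at OD625. MIC is given as a range where no sharp growth inflection occurred.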
Background: In broth dilution the organism is exposed to a series of concentrations in liquid medium.

The subject of another data set is S. aureus 33591. Description: MIC by microbroth dilution. Type of data set: cell-based. The conditions noted are these: Staphylococcus aureus, 33591, 24 h, read-out: MIC S2. An outline of the steps:
as §1

Values after ≈ are worked out from the molar mass of the structure shown. A value given as a limit tells only on which side of the number the result lay.

E. coli DNA topoisomerase I, sequence (P06612 whole entry): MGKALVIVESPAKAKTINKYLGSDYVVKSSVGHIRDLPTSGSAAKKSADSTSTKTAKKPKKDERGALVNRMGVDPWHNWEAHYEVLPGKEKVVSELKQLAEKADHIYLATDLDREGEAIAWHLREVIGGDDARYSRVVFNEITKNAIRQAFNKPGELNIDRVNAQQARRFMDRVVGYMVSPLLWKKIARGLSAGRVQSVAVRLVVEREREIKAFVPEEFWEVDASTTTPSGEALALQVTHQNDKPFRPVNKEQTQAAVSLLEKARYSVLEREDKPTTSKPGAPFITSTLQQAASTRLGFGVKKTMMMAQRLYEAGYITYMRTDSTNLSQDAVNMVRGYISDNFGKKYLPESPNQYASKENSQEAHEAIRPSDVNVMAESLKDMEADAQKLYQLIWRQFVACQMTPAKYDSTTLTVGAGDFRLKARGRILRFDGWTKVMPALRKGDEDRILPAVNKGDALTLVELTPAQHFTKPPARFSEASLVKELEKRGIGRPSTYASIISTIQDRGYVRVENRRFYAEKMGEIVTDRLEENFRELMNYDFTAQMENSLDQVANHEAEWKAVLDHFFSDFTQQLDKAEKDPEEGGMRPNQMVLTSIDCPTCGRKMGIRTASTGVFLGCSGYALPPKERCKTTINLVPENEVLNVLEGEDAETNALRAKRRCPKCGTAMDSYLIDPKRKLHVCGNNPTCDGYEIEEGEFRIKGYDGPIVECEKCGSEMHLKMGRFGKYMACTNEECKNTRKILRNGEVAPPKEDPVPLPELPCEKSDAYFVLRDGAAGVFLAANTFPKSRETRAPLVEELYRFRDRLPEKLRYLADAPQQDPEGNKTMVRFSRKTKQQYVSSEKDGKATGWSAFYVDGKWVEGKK
human DNA topoisomerase II, sequence (P11388 whole entry): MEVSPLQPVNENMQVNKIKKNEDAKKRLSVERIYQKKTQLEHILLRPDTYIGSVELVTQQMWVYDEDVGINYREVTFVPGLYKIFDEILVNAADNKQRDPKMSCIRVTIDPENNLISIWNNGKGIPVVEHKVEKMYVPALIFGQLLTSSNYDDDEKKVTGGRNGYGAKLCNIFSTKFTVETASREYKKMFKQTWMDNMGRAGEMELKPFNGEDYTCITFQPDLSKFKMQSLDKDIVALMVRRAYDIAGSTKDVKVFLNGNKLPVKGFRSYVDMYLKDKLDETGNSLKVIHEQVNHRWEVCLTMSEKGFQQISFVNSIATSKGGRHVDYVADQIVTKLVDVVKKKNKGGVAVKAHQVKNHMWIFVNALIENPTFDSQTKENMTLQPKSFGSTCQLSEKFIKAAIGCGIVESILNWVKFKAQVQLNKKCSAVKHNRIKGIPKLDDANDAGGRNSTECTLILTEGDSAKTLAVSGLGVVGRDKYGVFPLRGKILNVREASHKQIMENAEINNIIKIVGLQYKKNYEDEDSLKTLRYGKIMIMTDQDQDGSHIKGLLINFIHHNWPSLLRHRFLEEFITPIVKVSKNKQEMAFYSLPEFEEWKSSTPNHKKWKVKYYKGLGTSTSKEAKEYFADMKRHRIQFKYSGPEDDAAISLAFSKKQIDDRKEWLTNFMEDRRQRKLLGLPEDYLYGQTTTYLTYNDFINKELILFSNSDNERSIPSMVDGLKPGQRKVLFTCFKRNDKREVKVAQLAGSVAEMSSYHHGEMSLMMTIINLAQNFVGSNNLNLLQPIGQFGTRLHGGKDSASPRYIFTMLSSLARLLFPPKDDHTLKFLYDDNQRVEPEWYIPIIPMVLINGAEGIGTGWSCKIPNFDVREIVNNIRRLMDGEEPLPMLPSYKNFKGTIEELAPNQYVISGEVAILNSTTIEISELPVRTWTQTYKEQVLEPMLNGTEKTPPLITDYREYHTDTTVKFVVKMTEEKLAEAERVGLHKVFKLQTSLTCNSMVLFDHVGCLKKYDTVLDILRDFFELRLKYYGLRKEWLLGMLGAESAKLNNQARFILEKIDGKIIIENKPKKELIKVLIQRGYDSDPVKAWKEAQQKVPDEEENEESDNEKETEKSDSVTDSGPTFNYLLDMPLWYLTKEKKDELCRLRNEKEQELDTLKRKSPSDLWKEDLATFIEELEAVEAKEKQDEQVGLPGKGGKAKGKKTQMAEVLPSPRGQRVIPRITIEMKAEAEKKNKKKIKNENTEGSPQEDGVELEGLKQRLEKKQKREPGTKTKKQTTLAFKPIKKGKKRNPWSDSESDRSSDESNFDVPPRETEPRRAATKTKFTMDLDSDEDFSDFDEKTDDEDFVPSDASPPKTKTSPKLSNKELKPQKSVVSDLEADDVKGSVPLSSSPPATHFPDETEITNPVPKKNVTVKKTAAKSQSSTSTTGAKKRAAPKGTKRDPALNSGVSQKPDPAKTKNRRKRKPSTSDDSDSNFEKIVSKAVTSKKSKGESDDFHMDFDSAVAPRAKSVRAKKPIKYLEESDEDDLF
E. coli DNA gyrase, sequence (P0AES4 whole entry, one chain of several): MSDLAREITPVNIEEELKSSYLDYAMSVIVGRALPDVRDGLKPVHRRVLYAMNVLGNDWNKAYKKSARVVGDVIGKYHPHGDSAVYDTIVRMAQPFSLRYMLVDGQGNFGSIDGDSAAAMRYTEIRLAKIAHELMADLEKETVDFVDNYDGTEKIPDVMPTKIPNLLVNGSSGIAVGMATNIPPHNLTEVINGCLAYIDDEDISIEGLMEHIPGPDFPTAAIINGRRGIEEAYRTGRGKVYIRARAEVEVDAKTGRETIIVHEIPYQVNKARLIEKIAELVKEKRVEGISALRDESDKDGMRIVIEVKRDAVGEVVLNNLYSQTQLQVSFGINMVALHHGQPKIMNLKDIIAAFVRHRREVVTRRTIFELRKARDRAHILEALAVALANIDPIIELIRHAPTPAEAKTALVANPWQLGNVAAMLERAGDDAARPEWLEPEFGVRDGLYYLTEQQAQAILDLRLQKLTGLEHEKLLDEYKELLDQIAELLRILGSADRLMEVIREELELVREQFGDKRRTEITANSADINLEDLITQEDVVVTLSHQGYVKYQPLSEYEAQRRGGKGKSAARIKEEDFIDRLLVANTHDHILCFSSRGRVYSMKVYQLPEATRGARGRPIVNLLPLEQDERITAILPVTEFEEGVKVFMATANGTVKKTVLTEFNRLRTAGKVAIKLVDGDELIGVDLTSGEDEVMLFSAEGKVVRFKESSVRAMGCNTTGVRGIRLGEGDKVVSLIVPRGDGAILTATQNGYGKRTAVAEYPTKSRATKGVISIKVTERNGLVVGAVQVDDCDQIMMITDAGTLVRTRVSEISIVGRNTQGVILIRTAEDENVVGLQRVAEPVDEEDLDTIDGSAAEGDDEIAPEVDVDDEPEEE

Regarding `C#CCOc1ccc(-c2nc3ccc(-c4nc5ccc(N6CCN(C)CC6)cc5[nH]4)cc3[nH]2)cc1` [DPA 151, 6-(4-methylpiperazin-1-yl)-2′-(4-(prop-2-ynyloxy)phenyl)-1H,3′H-2,5′-bibenzo[d]imidazole], the “inhibition of human DNA topoisomerase II activities” value in data set [1] was “partially inhibit”. In addition, the “concentration needed to completely inhibit the activities of E. coli DNA topoisomerase I” value in data set [2] is reported as “approximately 5 μM”. For the same molecule, in the data set with duplex DNA (dA60.dT60), the Tm was found to be 85.4 °C.

For the molecule `C#CCCCCOc1ccc(-c2nc3ccc(-c4nc5ccc(N6CCN(C)CC6)cc5[nH]4)cc3[nH]2)cc1` [DPA 152, 2′-(4-(hex-5-ynyloxy)phenyl)-6-(4-methylpiperazin-1-yl)-1H,3′H-2,5′-bibenzo[d]imidazole], the “cytotoxicity relative to Hoechst 33242” value in [3] is “nearly twice as toxic as Hoechst 33242”. Also, the Tm with duplex DNA (dA60.dT60) was 83.4 °C.

As for `C#CCCCCCCCCCOc1ccc(-c2nc3ccc(-c4nc5ccc(N6CCN(C)CC6)cc5[nH]4)cc3[nH]2)cc1` [DPA 153, 6-(4-methylpiperazin-1-yl)-2′-(4-(undec-10-ynyloxy)phenyl)-1H,3′H-2,5′-bibenzo[d]imidazole], in data set [4], the IC50 at 48 h is greater than 10 µM. Further, the Tm with duplex DNA (dA60.dT60) was found to be 70.5 °C.

Turning to `C#CCOCCCCOc1ccc(-c2nc3ccc(-c4nc5ccc(N6CCN(C)CC6)cc5[nH]4)cc3[nH]2)cc1` [DPA 154, 6-(4-methylpiperazin-1-yl)-2′-(4-(4-(prop-2-ynyloxy)butoxy)phenyl)-1H,3′H-2,5′-bibenzo[d]imidazole], in the data set with duplex DNA (dA60.dT60), the melting temperature (Tm) came to 85.9 °C.

On to `CN1CCN(c2ccc3[nH]c(-c4ccc5[nH]c(-c6ccc(O)cc6)nc5c4)nc3c2)CC1` [Hoechst 33258], for which the “supercoiled DNA template prevented from relaxation by human DNA topoisomerase I” value in data set [5] was “about 70%”. In addition, the “inhibition of DNA gyrase's activities” value against E. coli DNA gyrase is recorded as “did not inhibit”. In addition, the MIC with E. faecalis 29212 and with S. aureus 33591 was 16 to 32 µg/mL (≈ 37.7 to 75.4 µM) throughout. The “inhibition of human DNA topoisomerase II activities” value in data set [1] is “completely inhibit”. The “concentration needed to completely inhibit the activities of E. coli DNA topoisomerase I” value in data set [2] was “approximately 20 μM”. Moreover, in the data set with duplex DNA (dA60.dT60), the Tm stood at 87.1 °C.

For the molecule `CCOc1ccc(-c2nc3cc(-c4nc5cc(N6CCN(C)CC6)ccc5[nH]4)ccc3[nH]2)cc1` [Hoechst 33342], the MIC in the data set on E. faecalis 29212 is 16 to 32 µg/mL (≈ 35.4 to 70.7 µM). For the same molecule, in the data set with duplex DNA (dA60.dT60), the Tm was found to be 86.6 °C.

Broadly, the Tm is the temperature at the midpoint of the melting transition. For orientation: IC50 means the concentration that inhibits the measured activity by half. As a reminder, the MIC is the smallest concentration in the dilution series that meets the test's criterion for growth inhibition.
